Measured values taken from ChEMBL document CHEMBL3745642, “Structure-Activity Relationships of Novel Tryptamine-Based Inhibitors of Bacterial Transglycosylase” (J Med Chem, 2015).
Calls of active or inactive are those of the source. No cut-off for these calls is given here.

System: Escherichia coli
Assay: Inhibition of transglycosylase activity of Escherichia coli PBP1b assessed as remaining activity at 500 uM incubated for 30 mins by continous fluorescence assay
Conditions: not given
In short: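 Continuous fluorescence TG assay at 30 °C with purified E. coli PBP1b (100 nM) and dansyl-lipid II (10 µM) plus 1 U muramidase (Cellosyl). Fluorescence (ex 355/em 536 nm) read for 30 min. Relative activity measured with compound at 500 µM.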

First: COc1ccc2c(c1)c(CCN)c(C)n2Cc1ccccc1
Second: COc1ccc2c(c1)c(CCN)c(C)n2Cc1ccc(C#N)cc1
The Activity of the first is lower: 75% for the first, 118% for the second.

Compared with `COc1ccc2c(c1)c(CCN)cn2Cc1ccc(C#N)cc1`, `COc1ccc2c(c1)c(CCN)cn2Cc1ccc(F)c(F)c1` is lower in Activity: 105% for the first, 88% for the second.

First: NCCc1cn(Cc2cccc(Cl)c2)c2ccccc12
Second: COc1cccc(Cn2cc(CCN)c3ccccc32)c1
The Activity of the first is lower: 54% for the first, 86% for the second.

Going from `COc1ccc2c(c1)c(CCNC(=N)N)cn2Cc1ccc(Cl)c(Cl)c1.Cl` to `COc1ccc2c(c1)c(CCNC(=N)N)c(C)n2Cc1ccc(Cl)c(Cl)c1.Cl`, the Activity falls from 9% to 4%.

First: N=C(N)NCCc1cn(Cc2cccc(Cl)c2)c2ccccc12
Second: N=C(N)NCCc1cn(Cc2ccc(F)cc2)c2ccccc12
The Activity of the first is lower: 15% for the first, 42% for the second.

Going from `COc1ccccc1Cn1cc(CCNC(=N)N)c2ccccc21` to `COc1ccccc1Cn1cc(CCN)c2ccccc21`, the Activity rises from 29% to 96%.

Going from `COc1ccc2c(c1)c(CCN)c(C)n2Cc1ccc(F)c(F)c1` to `NCCc1cn(Cc2ccc(F)c(F)c2)c2ccccc12`, the Activity rises from 28% to 62%.

Going from `Cl.NCCc1cn(Cc2ccc(Cl)c(Cl)c2)c2ccccc12` to `COc1ccc(Cn2cc(CCNC(=N)N)c3ccccc32)cc1`, the Activity rises from 15% to 67%.

System: HEK293
Assay: Cytotoxicity against HEK293 cells assessed as reduction in cell viability at 8 ug/ml after 24 hrs by MTS assay
Assay type: cell-based
Conditions: human, hek293, 24 h
In short: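 HEK293 cells grown in DMEM with 10% FBS, 2 mM glutamine and penicillin/streptomycin at 37 °C, 5% CO2. Cells seeded at 2×10^4 per well and allowed to adhere 24 h. Compound added at 8 µg/mL final from an 8 mg/mL DMSO stock, with vehicle controls, in triplicate for 24 h. Metabolic activity read by MTS (CellTiter 96 AQueous One).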

In the case of `COc1ccc2c(c1)c(CCNC(=N)N)cn2Cc1ccc(Cl)c(Cl)c1.Cl`, the Activity is reported as “Non-toxic”.
With `Cl.NCCc1cn(Cc2ccc(Cl)c(Cl)c2)c2ccccc12` the Activity was “Toxic”.
In the case of `COc1ccc2c(c1)c(CCNC(=N)N)c(C)n2Cc1ccc(Cl)c(Cl)c1.Cl`, the Activity is reported as “Non-toxic”.

System: Escherichia coli
Assay: Antibacterial activity against Escherichia coli ATCC 8739 assessed as no visual turbidity by broth microdilution method
Assay type: functional
Conditions: not given
In short: (§1)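 Broth microdilution in Mueller-Hinton broth following the EUCAST/CLSI procedure. Compounds were made as 10 mg/mL DMSO stocks, diluted 20-fold in broth just before use. Inoculum: colonies suspended to 0.5 McFarland (~1×10^8 CFU/mL) in 0.085% NaCl, then diluted 100-fold in broth. MIC is the lowest dilution with no visible turbidity.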

`NCCc1cn(Cc2cccc(Cl)c2)c2ccccc12` and `N=C(N)NCCc1cn(Cc2cccc(Cl)c2)c2ccccc12` are within 1.5-fold of each other in MIC: 100 µM for the first, 145 µM for the second.

Going from `COc1ccc2c(c1)c(CCNC(=N)N)cn2Cc1ccc(Cl)c(Cl)c1.Cl` to `COc1ccc2c(c1)c(CCNC(=N)N)c(C)n2Cc1ccc(Cl)c(Cl)c1.Cl`, the MIC rises from 37 µM to 72 µM (1.9-fold).

Going from `COc1ccccc1Cn1cc(CCNC(=N)N)c2ccccc21` to `N=C(N)NCCc1cn(Cc2ccc(F)cc2)c2ccccc12`, the MIC falls from over 356 µM to 184 µM.

`COc1ccc2c(c1)c(CCN)c(C)n2Cc1ccc(F)c(F)c1` and `NCCc1cn(Cc2ccc(F)c(F)c2)c2ccccc12` are within 1.5-fold of each other in MIC: 174 µM for the first, 198 µM for the second.

With `Cl.NCCc1cn(Cc2ccc(Cl)c(Cl)c2)c2ccccc12` the MIC was 45 µM.

System: Enterococcus faecium
Assay: Antibacterial activity against Enterococcus faecium ATCC 19434 assessed as no visual turbidity by broth microdilution method
Assay type: functional
Conditions: not given
In short: as §1

`NCCc1cn(Cc2cccc(Cl)c2)c2ccccc12` and `N=C(N)NCCc1cn(Cc2cccc(Cl)c2)c2ccccc12` are within 1.5-fold of each other in MIC: 100 µM for the first, 73 µM for the second.

Going from `COc1ccc2c(c1)c(CCNC(=N)N)cn2Cc1ccc(Cl)c(Cl)c1.Cl` to `COc1ccc2c(c1)c(CCNC(=N)N)c(C)n2Cc1ccc(Cl)c(Cl)c1.Cl`, the MIC falls from 19 µM to 9.1 µM (2.1-fold).

First: COc1ccccc1Cn1cc(CCNC(=N)N)c2ccccc21
Second: N=C(N)NCCc1cn(Cc2ccc(F)cc2)c2ccccc12
The MIC of the first is 4.2-fold lower: 44 µM for the first, 184 µM for the second.

`COc1ccc2c(c1)c(CCN)c(C)n2Cc1ccc(F)c(F)c1` and `NCCc1cn(Cc2ccc(F)c(F)c2)c2ccccc12` are within 1.5-fold of each other in MIC: 174 µM for the first, 198 µM for the second.

`Cl.NCCc1cn(Cc2ccc(Cl)c(Cl)c2)c2ccccc12` showed an MIC of 11 µM.

System: not listed separately
Assay: Binding affinity to lipid2 in carboxyfluorescein loaded DOPC large unilamellar vesicle assessed as inhibition of nisin-induced carboxyfluorescein leakage at 1.5 uM preincubated for 2 mins followed by nisin addition measured after 50 secs
Conditions: not given
In short: (§2)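 DOPC LUVs (200-nm extrusion) containing 0.1 mol% lipid II and loaded with 50 mM CF, used at 20 µM lipid in 10 mM Tris, 150 mM NaCl, pH 7.5. Compound (from 1 mM DMSO stock) preincubated 2 min, then 20 nM nisin added. Leakage read at ex 492/em 516 nm and normalized to Triton X-100 total release. Residual nisin activity at 50 s is expressed relative to a no-compound control; run in triplicate.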

In the case of `COc1ccc2c(c1)c(CCNC(=N)N)cn2Cc1ccc(Cl)c(Cl)c1.Cl`, the Activity is reported as “Active”.
In the case of `COc1ccc2c(c1)c(CCNC(=N)N)c(C)n2Cc1ccc(Cl)c(Cl)c1.Cl`, the Activity is reported as “Active”.

System: not listed separately
Assay: Binding affinity to lipid2 in carboxyfluorescein loaded DOPC large unilamellar vesicle assessed as inhibition of nisin-induced carboxyfluorescein leakage at 3 uM preincubated for 2 mins followed by nisin addition measured after 50 secs
Conditions: not given
In short: as §2

`COc1ccc2c(c1)c(CCNC(=N)N)c(C)n2Cc1ccc(Cl)c(Cl)c1.Cl` showed an inhibition of over 90%.

System: Staphylococcus aureus
Assay: Antibacterial activity against methicillin-resistant Staphylococcus aureus ATCC 43300 assessed as no visual turbidity by broth microdilution method
Assay type: functional
Conditions: not given
In short: (§3)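 Mueller-Hinton broth microdilution per EUCAST/CLSI, 200 µL final volume. Compounds taken from 10 mg/mL DMSO stocks and diluted 20-fold in broth just before use. Inoculum was colonies from overnight plates, adjusted to 0.5 McFarland (about 1.10^8 CFU/mL) in 0.085% NaCl, then diluted 100-fold in broth. MIC was the lowest dilution with no visible turbidity.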

`NCCc1cn(Cc2cccc(Cl)c2)c2ccccc12` and `N=C(N)NCCc1cn(Cc2cccc(Cl)c2)c2ccccc12` are within 1.5-fold of each other in MIC: 100 µM for the first, 145 µM for the second.

Compared with `COc1ccc2c(c1)c(CCNC(=N)N)cn2Cc1ccc(Cl)c(Cl)c1.Cl`, `COc1ccc2c(c1)c(CCNC(=N)N)c(C)n2Cc1ccc(Cl)c(Cl)c1.Cl` is 2.1-fold lower in MIC: 19 µM for the first, 9.1 µM for the second.

Compared with `COc1ccccc1Cn1cc(CCNC(=N)N)c2ccccc21`, `N=C(N)NCCc1cn(Cc2ccc(F)cc2)c2ccccc12` is 4.1-fold higher in MIC: 89 µM for the first, 369 µM for the second.

Going from `COc1ccc2c(c1)c(CCN)c(C)n2Cc1ccc(F)c(F)c1` to `NCCc1cn(Cc2ccc(F)c(F)c2)c2ccccc12`, the MIC rises from 174 µM to 397 µM (2.3-fold).

For `Cl.NCCc1cn(Cc2ccc(Cl)c(Cl)c2)c2ccccc12`, the MIC was 45 µM.

System: not listed separately
Assay: Inhibition of transglycosylase activity of Escherichia coli PBP1b incubated for 30 mins by continous fluorescence assay
Conditions: not given

Compared with `NCCc1cn(Cc2cccc(Cl)c2)c2ccccc12`, `N=C(N)NCCc1cn(Cc2cccc(Cl)c2)c2ccccc12` is lower in IC50: over 250 µM for the first, 166 µM for the second. The second is the more potent here.

`COc1ccc2c(c1)c(CCNC(=N)N)cn2Cc1ccc(Cl)c(Cl)c1.Cl` and `COc1ccc2c(c1)c(CCNC(=N)N)c(C)n2Cc1ccc(Cl)c(Cl)c1.Cl` are within 1.5-fold of each other in IC50: 50 µM for the first, 39 µM for the second.

`COc1ccccc1Cn1cc(CCNC(=N)N)c2ccccc21` and `N=C(N)NCCc1cn(Cc2ccc(F)cc2)c2ccccc12` cannot be ordered by IC50: over 250 µM for the first, over 250 µM for the second.

`COc1ccc2c(c1)c(CCN)c(C)n2Cc1ccc(F)c(F)c1` and `NCCc1cn(Cc2ccc(F)c(F)c2)c2ccccc12` cannot be ordered by IC50: over 250 µM for the first, over 250 µM for the second.

Work on `Cl.NCCc1cn(Cc2ccc(Cl)c(Cl)c2)c2ccccc12` yielded an IC50 of 103 µM.

System: Staphylococcus aureus
Assay: Antibacterial activity against Staphylococcus aureus ATCC 25923 assessed as no visual turbidity by broth microdilution method
Assay type: functional
Conditions: read-out: MIC
In short: as §3

`NCCc1cn(Cc2cccc(Cl)c2)c2ccccc12` and `N=C(N)NCCc1cn(Cc2cccc(Cl)c2)c2ccccc12` are within 1.5-fold of each other in MIC: 100 µM for the first, 145 µM for the second.

Compared with `COc1ccc2c(c1)c(CCNC(=N)N)cn2Cc1ccc(Cl)c(Cl)c1.Cl`, `COc1ccc2c(c1)c(CCNC(=N)N)c(C)n2Cc1ccc(Cl)c(Cl)c1.Cl` is 2.1-fold lower in MIC: 19 µM for the first, 9.1 µM for the second.

`COc1ccccc1Cn1cc(CCNC(=N)N)c2ccccc21` and `N=C(N)NCCc1cn(Cc2ccc(F)cc2)c2ccccc12` are within 1.5-fold of each other in MIC: 89 µM for the first, 92 µM for the second.

`COc1ccc2c(c1)c(CCN)c(C)n2Cc1ccc(F)c(F)c1` and `NCCc1cn(Cc2ccc(F)c(F)c2)c2ccccc12` are within 1.5-fold of each other in MIC: 174 µM for the first, 198 µM for the second.

`Cl.NCCc1cn(Cc2ccc(Cl)c(Cl)c2)c2ccccc12` gave an MIC of 45 µM.
